Test results: article PMC9279629 (Acta Pharmaceutica Sinica. B, 2021)

Experiments:
PDE10A = PDE10A (Homo sapiens, UniProt Q9Y233); test: PDE10A inhibition, fluorescence polarization; format: biochemical
Summary of the method: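 Test compound was dissolved in DMSO, stored at −20 °C and tested in a 10-point, 3-fold serial dilution from a top concentration of 1 µmol/L (n = 3). Enzyme activity was read by fluorescence polarization, and IC50 was derived from the concentration–response data.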

[1] = tested on: PDE1A/B/C, PDE2A, PDE3A/B, PDE4A/B/C/D, PDE5A, PDE7A, PDE8A, PDE9A; test: PDE selectivity panel, fluorescence polarization, single dose 5 μmol/L; format: biochemical; settings: concentrations up to 5 μmol/L

Chain of PDE10A (Q9Y233 whole entry): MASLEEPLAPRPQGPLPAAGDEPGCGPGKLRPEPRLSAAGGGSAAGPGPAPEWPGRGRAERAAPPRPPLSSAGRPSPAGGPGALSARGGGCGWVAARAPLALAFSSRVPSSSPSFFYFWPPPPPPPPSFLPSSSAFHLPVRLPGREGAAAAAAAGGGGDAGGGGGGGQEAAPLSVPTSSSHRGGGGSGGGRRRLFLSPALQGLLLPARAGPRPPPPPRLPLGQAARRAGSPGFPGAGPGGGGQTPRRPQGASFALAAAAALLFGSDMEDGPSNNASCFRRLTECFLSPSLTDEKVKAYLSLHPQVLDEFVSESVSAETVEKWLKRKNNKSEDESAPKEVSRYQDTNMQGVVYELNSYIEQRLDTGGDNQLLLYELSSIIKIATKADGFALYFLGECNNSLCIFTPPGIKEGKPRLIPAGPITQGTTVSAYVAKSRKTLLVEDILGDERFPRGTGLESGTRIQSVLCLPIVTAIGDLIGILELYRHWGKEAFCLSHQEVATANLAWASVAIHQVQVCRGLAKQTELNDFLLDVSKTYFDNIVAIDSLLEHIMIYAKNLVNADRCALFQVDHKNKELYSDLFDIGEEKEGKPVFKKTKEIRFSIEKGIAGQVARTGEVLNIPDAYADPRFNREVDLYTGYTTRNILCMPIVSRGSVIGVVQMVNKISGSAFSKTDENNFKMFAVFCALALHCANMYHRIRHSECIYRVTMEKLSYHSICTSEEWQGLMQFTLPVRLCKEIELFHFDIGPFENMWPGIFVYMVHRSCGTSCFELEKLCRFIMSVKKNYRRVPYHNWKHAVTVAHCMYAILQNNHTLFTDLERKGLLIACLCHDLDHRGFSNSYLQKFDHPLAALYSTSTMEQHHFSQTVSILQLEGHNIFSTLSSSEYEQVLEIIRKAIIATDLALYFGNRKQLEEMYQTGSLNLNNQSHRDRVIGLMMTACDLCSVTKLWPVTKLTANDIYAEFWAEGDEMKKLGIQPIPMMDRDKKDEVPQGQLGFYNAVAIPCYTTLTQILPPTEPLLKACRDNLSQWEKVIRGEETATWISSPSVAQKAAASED

IC50 (PDE10A): 2.07 nM
Structure (SMILES): Cc1ccc2c(=O)n(-c3ccc(F)cc3)c(CCN3C(=O)c4cccc(OC(C)C)c4C3=O)nc2c1 [compound 9, 2-(2-(3-(4-Fluorophenyl)-7-methyl-4-oxo-3,4-dihydroquinazolin-2-yl)ethyl)-4-isopropoxyisoindoline-1,3-dione]
inhibition of other PDE subtypes [1]: no significant inhibition
